Screens (PubChem)
A selection: hits, their analogues and other compounds. The true share with any hit is near 3.4%.
Cl transport mod: KCC2 cotransporter modulators, thallium flux, primary screen, cell-based, HEK293 KCC2, FluoZin-2 fluorescence, MLSMR; Solute carrier family 12 member 5 (Homo sapiens), Q9H2X9; KCC2 cells, thallium flux FluoZin-2 fluorescence; B-score of Tl+ flux slope (higher = more flux/activation; lower = inhibition) at 10 µM; actives 2.2% (n = 190,000);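 active = thallium flux slope and its plate-corrected score both differing from the plate sample mean at a set confidence after two filtering rounds, in either direction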;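 note: slope of fluorescence scaled to starting intensity during 10 to 20 s after thallium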
ROMK mod: ROMK potassium channel modulators, primary screen, cell-based, thallium flux, MLSMR library; ATP-sensitive inward rectifier potassium channel 1 (Homo sapiens), P48048; Tet-inducible ROMK, thallium flux fluorescence; actives lie on both sides; B-score at 10 µM; actives 2% (n = 130,000); AID 1918, 2009;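 active = signal ratio slope over the read window, or its plate-corrected B-score, at least 3 SD from the plate mean, either direction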;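 note: B-score of the F/F0 ratio slope over 7 to 12 s after thallium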
Mdm2 ligase inh: MDM2-luciferase reporter signal enhancers, primary screen, MDM2 E3 ligase inhibitor project, cell-based, luminescence, 1536-well; cell-based MDM2 ubiquitination luciferase reporter, 2 h; 0 = plate control, 100 = twice control, blank-subtracted; actives 0.11% (n = 210,000); AID 1230, 2008; signal enhancement, % at 5 µM;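 active = signal enhancement of 30% or more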;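 note: luminescence tracks abundance of the self-degrading MDM2-luciferase fusion protein; higher signal means inhibition of MDM2 E3 ligase activity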
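Assay system: mammalian cells stably expressing self-ubiquitinating, self-degrading MDM2 E3–luciferase fusion. Quantity: 2000 cells in each well. Medium: DMEM culture medium. Compound dosing: single-point 5 µM. Timing: cell settling 4 h, compound treatment 2 h, both 37 °C. Technique: luciferase luminescence. Read-out basis: percent signal gain over controls, blank-subtracted. Benchmarks: plate controls and plate blanks.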
PKD1 kinase inh: inhibitors of human PKD1 kinase, biochemical, fluorescence polarization | inhibition, % (no concentration beside the values) | AID 797, 2007 | PKD1 kinase fluorescence polarization assay | Serine/threonine-protein kinase D1 (Homo sapiens), Q15139 | actives 0.056% (n = 200,000); in the data active = inhibition above about 50%
Redox H2O2 prof: compounds producing H2O2 with reducing agent – biochemical, NIH compound library profiling, artefact control for MLSCN library redox annotation, primary screen. DTT-dependent redox cycling H2O2, phenol red/HRP absorbance; 100% = 100 µM peroxide control, 0% = buffer. activation, % at 10 µM. actives 0.03% (n = 200,000);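 active = activation of at least 50% relative to the plate's high and low controls in the primary single-dose screen; inactive = activation below 50%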;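 note: compound incubated with DTT at 0.8 mM final as the reducing agent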
p97 ATPase inh: inhibitors of human p97 ATPase, primary screen, biochemical; Transitional endoplasmic reticulum ATPase (Homo sapiens), P55072; recombinant p97 ATPase, Kinase-Glo ATP luminescence, 3 h; inhibition, % at 8 µM; actives 0.42% (n = 220,000); AID 1481, 2009; in the data active = inhibition above about 15%;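 note: 0% = DMSO vehicle and 100% = wells lacking enzyme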
ROMK retest: ROMK channel modulator hit retest, confirmation, cell-based, thallium flux, duplicate, resupplied hits; shares compounds with ROMK mod; fluorescence ratio; active compounds read low; normalized thallium flux (F/F0 slope) at 10 µM; actives 54% (n = 3,000);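 active = Flux at 10 µM at least 3 SD below or above vehicle control mean in one or both replicates; inconclusive = no clear call, values can overlap the other calls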
* hit, by the source's call; ? = inconclusive; nt = no result given.

SMILES | Cl transport mod | ROMK mod | Mdm2 ligase inh | PKD1 kinase inh | Redox H2O2 prof | p97 ATPase inh | ROMK retest
CC(O)CNc1nc2ccccc2n1CC(=O)NC12CC3CC(CC(C3)C1)C2 (stereo not given) | -0.689 | -2.68* | -24.2 | -1.0 | 0.0 | 2.3 | 0.0655*
CC1(C)C(c2ccc(Cl)cc2)=[N+]([O-])C2(CCCC/C2=N\O)N1O (stereo not given) | nt | -0.468 | -0.3 | -2.0 | -0.1 | 5.0 | nt
O=C(CN1C(=O)S/C(=C\C=C\c2ccccc2)C1=O)Nc1ccc(O)cc1 | -0.784 | nt | -2.0 | -5.0 | 0.0 | 4.1 | nt
CCOC(=O)c1ccc(-c2ccc(/C=N/NC(=O)Cc3nnc(N)s3)o2)cc1 | -0.815 | -11.7* | -4.9 | nt | nt | 3.0 | 0.0783
O=C(COC(=O)c1ccccc1O)Nc1cccnc1Cl | 1.95 | nt | -2.6 | -6.3 | -0.5 | 3.5 | nt
CC(=NCc1ccco1)c1c(O)n(C2CCCCC2)c(=O)[nH]c1=O | nt | -2.82* | -7.2 | -0.6 | -0.3 | -2.3 | 0.0585*
Cc1cc(/C=N/NC(=O)c2ccncc2)c(C)n1-c1ccccc1 | -1.4 | 0.825 | 14.0 | -18.3 | -0.2 | -1.7 | nt
CCOC(=O)C1(CCc2ccccc2)CCN(Cc2c(O)cccc2OC)CC1 | 0.0393 | -2.79* | -0.3 | -1.7 | -0.9 | -0.5 | 0.0547*
Cc1cc(S(=O)(=O)N(Cc2ccccc2)Cc2ccc(N(C)C)cc2)ccc1-n1cnnn1 | 1.06 | -0.17 | -3.7 | -5.7 | -0.1 | 1.4 | nt
CCOC(=O)C1(CCOc2ccccc2)CCN(Cc2ccc(C)o2)CC1 | 0.00527 | -4.51* | 3.3 | -9.1 | -0.7 | -0.3 | 0.0674*
COc1ccc(Cl)cc1-c1n[nH]c(=S)n1C1CCCCC1 | 0.0257 | 1.06 | 0.7 | 2.9 | 0.2 | 0.2 | nt
O=C(/C=C/c1ccco1)Nc1scc(-c2ccccc2)c1C(=O)O | nt | nt | -47.1 | nt | nt | -13.0 | nt
COc1ccc(CCCC(=O)NCc2ccccc2)cc1C | -0.286 | 4.05* | 2.3 | -1.0 | -0.1 | 2.4 | 0.088
COc1ccc(Nc2ncnc3scc(-c4ccc(OC)cc4)c23)cc1 | -1.2 | -0.708 | -12.8 | -4.6 | 0.2 | 1.1 | 0.0661*
COc1cc2c3c(c1)C(C)CC(C)(C)N3C(=O)C2=O (stereo not given) | nt | 3.37* | -17.7 | 4.5 | -0.7 | 4.7 | 0.0951
CS(=O)(=O)NCCCc1ccccc1 | 0.131 | nt | -19.1 | -10.5 | 2.2 | -1.6 | nt
O=C(NCc1cccs1)C1CCN(c2ccc(S(=O)(=O)N3CCOCC3)cc2Cl)CC1 | nt | 2.9* | -8.5 | -11.4 | -0.1 | -2.9 | 0.0814
Cc1ccc(Oc2c(C(N)=O)cc([N+](=O)[O-])cc2[N+](=O)[O-])cc1 | 1.08 | -2.34* | 14.3 | -8.8 | 5.1 | 7.2 | 0.035*
Cc1cccc(C)c1-n1c(C)cc(/C=N/NC(=O)CSc2ncccn2)c1C | 0.34 | nt | -6.9 | -3.3 | -0.6 | -0.8 | nt
COc1cc(C2C3=C(Nc4ncnn42)c2ccccc2CC3)cc(OC)c1OC (stereo not given) | nt | 3.91* | -21.3 | -7.0 | -0.1 | -1.7 | 0.0869
Nc1ncnc(NNC(=O)CNC(=O)c2c(F)cccc2Cl)c1[N+](=O)[O-] | -0.577 | -0.199 | -0.3 | 0.1 | 0.4 | -0.7 | nt
CCCCCOc1ccc(Br)cc1CSC(=N)N | 1.25 | nt | -31.1 | 3.4 | 0.4 | 5.8 | 0.0421*
COc1ccc(C(=O)COC(=O)c2ccccc2NS(=O)(=O)c2ccc(O)c([N+](=O)[O-])c2)cc1 | -4.18 | nt | 4.9 | nt | nt | -5.0 | 0.0806
O=C(NC(=S)Nc1ccccc1Cl)c1cnn2c(C(F)(F)F)cc(C(F)(F)F)nc12 | 0.0563 | nt | -9.3 | nt | nt | 2.6 | nt
COc1ccc(NC(=O)c2nc3ccccc3s2)cc1 | 1.03 | 0.77 | -60.6 | 2.7 | 0.3 | 0.6 | nt
SMILES | Cl transport mod | ROMK mod | Mdm2 ligase inh | PKD1 kinase inh | Redox H2O2 prof | p97 ATPase inh | ROMK retest
CCCCCCN1C=CC=C/C1=C\C=C(C#N)C#N | -3.23 | -4.37* | -4.8 | nt | nt | 2.1 | 0.043*
CCC(=O)Nc1cc(C(=O)NCC2CCCN2CC)c(OC)cc1N(C)C (stereo not given) | 0.333 | 0.103 | -12.8 | -0.1 | 0.9 | -1.1 | nt
O=C(C1CCN(S(=O)(=O)c2cccs2)CC1)N1CCN(Cc2ccccc2)CC1 | 0.458 | -1.07 | -1.6 | -8.2 | -2.1 | -0.7 | nt
CCOC(=O)c1sc(NC(=O)CSc2n[nH]c(-c3ccccc3)n2)c(C#N)c1C | -2.29 | nt | -1.8 | -3.2 | 0.3 | 1.1 | 0.0586*
Cc1cc(C)n(-c2nc3nonc3nc2Nc2cccc(C)c2C)n1 | 0.807 | -3.89* | 5.5 | -1.1 | -2.8 | 4.0 | 0.0534*
O=C1OCC2=C1C(c1ccc(F)cc1)CC(=O)N2c1ccccc1 (stereo not given) | -0.0359 | 3.06* | 22.8 | 4.0 | 9.6 | 4.3 | 0.0835
CCOC(=O)C1=C(O)/C(=C/c2ccc(OCC(=O)O)c(OC)c2)SC1=Nc1ccc(OC)cc1 | -0.264 | nt | -5.3 | 0.0 | -0.4 | -1.9 | 0.0809
C=CCNCCCCOc1ccccc1-c1ccccc1 | -0.0242 | -3.03* | -2.8 | 11.3 | 0.0 | -0.7 | 0.0621*
O=C(NC(=S)Nc1cc(C(F)(F)F)ccc1Cl)c1ccccc1 | 1.8 | nt | -8.6 | 0.6 | -6.2 | -3.4 | nt
CC(CCc1ccccc1)NC(=O)CN1CCN(c2ccccc2)CC1 (stereo not given) | -0.277 | -2.88* | -9.5 | -4.0 | 0.5 | -0.4 | 0.0614*
O=C(NCCc1ccccc1F)C1CCCN1S(=O)(=O)c1ccc2ccccc2c1 (stereo not given) | -2.22 | -3.55* | -3.0 | -0.4 | 0.6 | 0.4 | 0.0561*
Cc1cccc(OCC(O)Cn2c(=N)n(CCN3CCCCC3)c3ccccc32)c1 (stereo not given) | nt | -7.64* | -0.8 | 0.0 | -0.4 | -3.5 | 0.0486*
C[N+]12CCCCC1[C@@H](CO)CCC2 (stereo not given in full) | -0.567 | 1.5 | -6.8 | nt | nt | -1.6 | nt
Cc1cc(/C=N/NC(=O)C(O)(c2ccccc2)c2ccccc2)c(C)n1-c1ccccc1 | -0.612 | 2.74* | nt | -2.0 | 0.0 | 6.9 | 0.097*
CCN(CC)CCCNC(=O)c1cc2c(-c3ccc(Cl)cc3)nn(C)c2s1 | nt | nt | -8.8 | -9.0 | -3.1 | -7.3 | 0.0588*
CCOC(=O)CSc1nc2c(sc(=S)n2Cc2ccco2)c(=O)n1-c1ccccc1 | nt | -0.424 | -15.8 | 12.8 | -0.3 | 11.7 | nt
